According to ChEMBL document CHEMBL4196166 (J Med Chem, 2018):
Calls of active or inactive are those of the source. The rule behind the calls is not given here.

Legend:
Plasma kallikrein [1] = molecular target: T1, Plasma kallikrein (Homo sapiens, UniProt P03952); experiment: Inhibition of plasma kallikrein (unknown origin) at 10 nM to 33.3 uM after 30 mins by gel-based ABPP assay
Rattus norvegicus [2] = experiment: Antikaliuretic effect in Sprague-Dawley rat assessed as decrease in acetazolamide-induced K+ excretion at 1.5 mg/kg, iv measured after 6 hrs post dose relative to acetazolamide-treated control; assay type: ADME, organism-based; design: scale not given: the % may be the effect or the level left; details: in vivo
Method in brief: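 Male 21-week-old Sprague-Dawley rats, 8 per group. Given 25 mg/kg acetazolamide ip (0.9% saline), then 1.5 mg/kg compound iv (50 mM acetate buffer pH 5.5/5% DMSO, plus 0.5% Tween-80 for some analogs). Vehicle-only group included. Total urine collected in metabolic cages over 6 h. Urine Na+ and K+ measured on a biochemistry analyzer; compared with acetazolamide controls.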

Rattus norvegicus [3] = experiment: Antikaliuretic effect in Sprague-Dawley rat assessed as increase in acetazolamide-induced Na+ excretion at 1.5 mg/kg, iv measured after 6 hrs post dose relative to acetazolamide-treated control; assay type: ADME, organism-based; details: in vivo
Method in brief: (§1)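 Male 21-week-old Sprague-Dawley rats, 8 per group. One ip injection of 25 mg/kg acetazolamide (25 mg/mL in 0.9% saline, 1 mL/kg) or vehicle, then one iv injection of 1.5 mg/kg compound (1.5 mg/mL, 1 mL/kg) in 50 mM acetate buffer pH 5.5/5% DMSO, with 0.5% Tween-80 for some compounds. Total urine collected in metabolic cages over 6 h. Urine Na+ and K+ measured on a biochemistry analyzer. Mean ± SEM reported.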

[4] = molecular target: T2, Urokinase-type plasminogen activator (Homo sapiens, UniProt P00749); experiment: Inhibition of human kidney uPA using Z-Gly-Gly-Arg-AMC as substrate measured over 15 mins by fluorescence assay
[5] = molecular target: Tissue-type plasminogen activator (Homo sapiens, UniProt P00750); experiment: Inhibition of tPA (unknown origin) using chromogenic H-D-Ile-L-Pro-L-Arg-p-nitoraniline as substrate by […]
HepG2 = experiment: Cytotoxicity against human HepG2 cells assessed as reduction in cell viability after 48 hrs by CellTiter 96 Aqueous One solution cell proliferation assay; assay type: functional, cell-based; details: HepG2, 48 h
Method in brief: (§2)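 Cells grown in DMEM high glucose with 10% heat-inactivated FCS, seeded at 5000/well and left 18 h. Compounds added at 1 nM–100 µM final (0.2% vehicle), n = 4 wells per concentration, with colour blanks. After 48 h, MTS reagent added for 2 h and A490 read. IC50 from a variable-slope sigmoidal fit.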

Prothrombin = Prothrombin (Homo sapiens, UniProt P00734); experiment: Inhibition of thrombin (unknown origin) using chromogenic H-D-Ile-L-Pro-L-Arg-p-nitoraniline as substrate by […]
[6] = molecular target: Vitamin K-dependent protein C (Homo sapiens, UniProt P04070); experiment: Inhibition of activated protein C (unknown origin) using chromogenic L-pyroGlu-L-Pro-L-Arg-p-nitroaniline as substrate by fluorescence assay
Rattus norvegicus [7] = experiment: Diuretic effect in Sprague-Dawley rat assessed as increase in acetazolamide-induced urine volume at 1.5 mg/kg, iv measured after 6 hrs post dose relative to acetazolamide-treated control; assay type: ADME, organism-based; details: in vivo; method in brief: as §1
[8] = molecular target: T2, Urokinase-type plasminogen activator; experiment: Inhibition of human kidney uPA using chromogenic H-D-Ile-L-Pro-L-Arg-p-nitoraniline as substrate by fluorescence assay
Method in brief: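 Enzyme was uPA from human kidney cells at 10 nM final. […] Absorbance change at 405 nm gave initial rates. IC50 from a sigmoidal fit of % residual activity vs log concentration.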

Plasma kallikrein [9] = molecular target: T1, Plasma kallikrein; experiment: Inhibition of human plasma kallikrein using chromogenic L-pyroGlu-L-Pro-L-Arg-p-nitroaniline as substrate by fluorescence assay
Plasminogen = Plasminogen (Homo sapiens, UniProt P00747); experiment: Inhibition of plasmin (unknown origin) using chromogenic H-D-Ile-L-Pro-L-Arg-p-nitoraniline as substrate by […]
HT-1080 = experiment: Cytotoxicity against human HT1080 cells assessed as reduction in cell viability after 48 hrs by CellTiter 96 Aqueous One solution cell proliferation assay; assay type: functional, cell-based; details: HT-1080, 48 h; method in brief: as §2
HEK293 = experiment: Cytotoxicity against HEK293 cells assessed as reduction in cell viability after 48 hrs by CellTiter 96 Aqueous One solution cell proliferation assay; assay type: cell-based; details: Homo sapiens, HEK293, 48 h; method in brief: as §2
[10] = molecular target: Urokinase-type plasminogen activator (Mus musculus, UniProt P06869); experiment: Inhibition of mouse uPA using Z-Gly-Gly-Arg-AMC as substrate after 15 mins by fluorescence assay
Coagulation factor X = Coagulation factor X (Homo sapiens, UniProt P00742); experiment: Inhibition of factor 10a (unknown origin) using chromogenic H-D-Ile-L-Pro-L-Arg-p-nitoraniline as substrate by fluorescence assay
Coagulation factor XI = Coagulation factor XI (Homo sapiens, UniProt P03951); experiment: Inhibition of factor 11a (unknown origin) using chromogenic L-pyroGlu-L-Pro-L-Arg-p-nitroaniline as substrate by […]
Trypsin = Trypsin (Homo sapiens, UniProt P07477+P07478+P35030); experiment: Inhibition of trypsin (unknown origin) using chromogenic H-D-Ile-L-Pro-L-Arg-p-nitoraniline as substrate by […]; assay type: protein assay
[11] = molecular target: T3, Epithelial sodium channel subunit beta (Homo sapiens, UniProt P51168); experiment: Inhibition of S-3969-stimulated recombinant human ENaC beta subunit expressed in HEK293 cells at 10 uM preincubated for 5 mins followed by S-3969 stimulation by FLIPR assay; assay type: cell-based; details: hek293, 10 µM
T3 sequence (P51168 whole entry): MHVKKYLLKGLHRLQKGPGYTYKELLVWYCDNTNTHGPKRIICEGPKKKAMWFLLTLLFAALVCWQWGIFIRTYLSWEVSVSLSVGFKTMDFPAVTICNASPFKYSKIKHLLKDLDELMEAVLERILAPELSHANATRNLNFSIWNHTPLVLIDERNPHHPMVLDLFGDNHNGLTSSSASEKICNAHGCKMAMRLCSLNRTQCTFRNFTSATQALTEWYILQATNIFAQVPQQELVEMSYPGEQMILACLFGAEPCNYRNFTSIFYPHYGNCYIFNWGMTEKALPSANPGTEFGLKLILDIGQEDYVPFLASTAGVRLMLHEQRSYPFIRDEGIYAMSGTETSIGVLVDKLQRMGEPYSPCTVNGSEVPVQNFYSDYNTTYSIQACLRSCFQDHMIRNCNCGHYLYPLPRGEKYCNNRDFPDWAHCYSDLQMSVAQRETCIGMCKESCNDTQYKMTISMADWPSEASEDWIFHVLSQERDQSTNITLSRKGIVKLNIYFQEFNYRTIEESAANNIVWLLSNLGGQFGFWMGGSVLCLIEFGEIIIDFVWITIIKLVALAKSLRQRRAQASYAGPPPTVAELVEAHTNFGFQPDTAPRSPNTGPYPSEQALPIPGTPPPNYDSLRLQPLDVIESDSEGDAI
Method in brief: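 HEK-293 cells transfected with human ENaC α, β and γ cDNA together, plated at 20 000 cells/well, incubated overnight at 37 °C. Loaded with membrane-potential red dye for 30 min at 37 °C. Compound preincubated 5 min in HEPES-buffered salt solution (pH 7.4, 0.3% DMSO), then stimulated with 1 µM S-3969, read on FLIPR. Signal normalized to agonist alone (100%) and agonist plus 30 µM benzamil (0%). n = 4 wells.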

Sequence of Coagulation factor XI (P03951 19-387 limits assumed): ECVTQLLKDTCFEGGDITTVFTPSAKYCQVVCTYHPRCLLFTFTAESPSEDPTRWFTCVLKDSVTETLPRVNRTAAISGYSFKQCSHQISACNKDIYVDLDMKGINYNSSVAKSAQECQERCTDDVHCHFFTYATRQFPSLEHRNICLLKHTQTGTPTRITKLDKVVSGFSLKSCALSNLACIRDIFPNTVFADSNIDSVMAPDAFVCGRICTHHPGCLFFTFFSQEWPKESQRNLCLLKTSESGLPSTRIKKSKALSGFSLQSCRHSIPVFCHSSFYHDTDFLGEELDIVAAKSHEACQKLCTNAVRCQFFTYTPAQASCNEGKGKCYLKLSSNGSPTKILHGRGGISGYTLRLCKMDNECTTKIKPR
Sequence of Coagulation factor XI (P03951 388-625 limits assumed): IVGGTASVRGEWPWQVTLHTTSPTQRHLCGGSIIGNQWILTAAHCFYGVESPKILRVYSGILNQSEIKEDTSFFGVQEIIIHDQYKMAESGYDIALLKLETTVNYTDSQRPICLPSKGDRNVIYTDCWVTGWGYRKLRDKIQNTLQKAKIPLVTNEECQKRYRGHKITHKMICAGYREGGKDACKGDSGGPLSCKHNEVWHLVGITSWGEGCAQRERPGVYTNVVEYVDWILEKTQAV
Sequence of Vitamin K-dependent protein C (P04070 43-197 limits assumed): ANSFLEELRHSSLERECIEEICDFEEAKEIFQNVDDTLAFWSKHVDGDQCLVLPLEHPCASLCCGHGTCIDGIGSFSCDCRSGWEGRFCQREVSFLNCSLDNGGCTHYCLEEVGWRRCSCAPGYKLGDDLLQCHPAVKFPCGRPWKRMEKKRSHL
Sequence of Vitamin K-dependent protein C (P04070 212-461 limits assumed): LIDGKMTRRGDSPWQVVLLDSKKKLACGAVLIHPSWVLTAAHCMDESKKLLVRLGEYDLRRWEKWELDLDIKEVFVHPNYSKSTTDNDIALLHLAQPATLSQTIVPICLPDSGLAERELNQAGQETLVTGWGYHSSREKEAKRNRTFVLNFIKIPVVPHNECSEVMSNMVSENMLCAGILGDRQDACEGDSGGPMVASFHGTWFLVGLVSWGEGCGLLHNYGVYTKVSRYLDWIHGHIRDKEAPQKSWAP
Sequence of Plasminogen (P00747 97-580 limits assumed): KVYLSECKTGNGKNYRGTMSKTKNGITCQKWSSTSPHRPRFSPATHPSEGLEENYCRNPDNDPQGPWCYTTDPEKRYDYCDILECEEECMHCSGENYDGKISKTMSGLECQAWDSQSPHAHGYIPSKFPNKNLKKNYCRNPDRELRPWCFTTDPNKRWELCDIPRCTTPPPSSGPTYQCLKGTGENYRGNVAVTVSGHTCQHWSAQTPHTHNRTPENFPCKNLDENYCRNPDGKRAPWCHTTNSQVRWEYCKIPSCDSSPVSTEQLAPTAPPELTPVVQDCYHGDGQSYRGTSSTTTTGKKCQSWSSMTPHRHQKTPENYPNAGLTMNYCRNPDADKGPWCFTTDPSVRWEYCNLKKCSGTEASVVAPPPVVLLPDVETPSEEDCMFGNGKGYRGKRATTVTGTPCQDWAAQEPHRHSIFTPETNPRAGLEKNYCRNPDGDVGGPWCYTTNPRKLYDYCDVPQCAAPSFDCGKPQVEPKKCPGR
Sequence of Plasminogen (P00747 581-810 limits assumed): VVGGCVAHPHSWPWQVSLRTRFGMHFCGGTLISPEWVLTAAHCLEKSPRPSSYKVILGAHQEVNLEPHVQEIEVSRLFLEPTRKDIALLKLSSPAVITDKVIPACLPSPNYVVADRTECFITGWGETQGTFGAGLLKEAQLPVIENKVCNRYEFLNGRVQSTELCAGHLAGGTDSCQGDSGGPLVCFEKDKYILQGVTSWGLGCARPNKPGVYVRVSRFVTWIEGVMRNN
Sequence of Urokinase-type plasminogen activator (Mus musculus, UniProt P06869) (P06869 21-178 limits assumed): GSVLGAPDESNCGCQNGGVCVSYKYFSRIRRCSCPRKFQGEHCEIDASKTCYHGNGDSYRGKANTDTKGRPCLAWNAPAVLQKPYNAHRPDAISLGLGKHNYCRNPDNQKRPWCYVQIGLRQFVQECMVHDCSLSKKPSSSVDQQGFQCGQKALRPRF
Sequence of Urokinase-type plasminogen activator (Mus musculus, UniProt P06869) (P06869 180-433 limits assumed): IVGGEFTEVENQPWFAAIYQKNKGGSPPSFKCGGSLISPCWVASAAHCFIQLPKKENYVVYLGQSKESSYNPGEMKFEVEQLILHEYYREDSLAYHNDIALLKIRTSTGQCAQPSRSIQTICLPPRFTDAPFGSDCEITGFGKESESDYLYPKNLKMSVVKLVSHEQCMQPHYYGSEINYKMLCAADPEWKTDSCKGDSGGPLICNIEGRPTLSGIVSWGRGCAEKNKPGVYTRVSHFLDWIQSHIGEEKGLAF
Sequence of Coagulation factor X (P00742 41-179 limits assumed): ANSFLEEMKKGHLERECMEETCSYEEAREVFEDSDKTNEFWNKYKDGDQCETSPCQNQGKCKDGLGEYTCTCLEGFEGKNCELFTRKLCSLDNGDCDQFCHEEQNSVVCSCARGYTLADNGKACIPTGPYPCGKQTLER
Sequence of Coagulation factor X (P00742 235-488 limits assumed): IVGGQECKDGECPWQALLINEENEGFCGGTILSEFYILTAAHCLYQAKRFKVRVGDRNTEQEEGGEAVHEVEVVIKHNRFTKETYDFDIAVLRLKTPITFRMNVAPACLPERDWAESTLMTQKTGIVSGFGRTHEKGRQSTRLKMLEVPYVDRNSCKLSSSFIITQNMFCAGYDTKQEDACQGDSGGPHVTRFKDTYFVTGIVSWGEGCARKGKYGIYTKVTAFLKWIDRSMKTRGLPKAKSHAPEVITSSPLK
T1 sequence (P03952 20-390 limits assumed): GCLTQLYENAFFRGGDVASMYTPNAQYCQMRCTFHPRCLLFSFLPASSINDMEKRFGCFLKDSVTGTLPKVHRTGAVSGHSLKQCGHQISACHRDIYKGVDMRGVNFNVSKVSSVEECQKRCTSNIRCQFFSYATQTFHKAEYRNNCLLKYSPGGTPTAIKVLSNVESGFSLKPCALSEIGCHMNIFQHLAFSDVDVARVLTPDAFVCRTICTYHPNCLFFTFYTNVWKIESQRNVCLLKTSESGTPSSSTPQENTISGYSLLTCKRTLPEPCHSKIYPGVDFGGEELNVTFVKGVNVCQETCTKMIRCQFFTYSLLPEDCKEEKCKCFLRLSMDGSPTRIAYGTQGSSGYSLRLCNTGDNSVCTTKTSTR
T1 sequence (P03952 391-638 limits assumed): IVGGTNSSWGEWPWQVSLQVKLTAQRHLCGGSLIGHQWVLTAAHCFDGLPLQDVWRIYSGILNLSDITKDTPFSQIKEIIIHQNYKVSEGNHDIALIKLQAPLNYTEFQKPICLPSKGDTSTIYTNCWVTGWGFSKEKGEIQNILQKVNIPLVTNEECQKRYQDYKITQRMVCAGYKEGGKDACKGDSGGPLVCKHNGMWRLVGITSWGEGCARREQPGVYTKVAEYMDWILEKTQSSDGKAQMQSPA
Sequence of Tissue-type plasminogen activator (P00750 whole entry): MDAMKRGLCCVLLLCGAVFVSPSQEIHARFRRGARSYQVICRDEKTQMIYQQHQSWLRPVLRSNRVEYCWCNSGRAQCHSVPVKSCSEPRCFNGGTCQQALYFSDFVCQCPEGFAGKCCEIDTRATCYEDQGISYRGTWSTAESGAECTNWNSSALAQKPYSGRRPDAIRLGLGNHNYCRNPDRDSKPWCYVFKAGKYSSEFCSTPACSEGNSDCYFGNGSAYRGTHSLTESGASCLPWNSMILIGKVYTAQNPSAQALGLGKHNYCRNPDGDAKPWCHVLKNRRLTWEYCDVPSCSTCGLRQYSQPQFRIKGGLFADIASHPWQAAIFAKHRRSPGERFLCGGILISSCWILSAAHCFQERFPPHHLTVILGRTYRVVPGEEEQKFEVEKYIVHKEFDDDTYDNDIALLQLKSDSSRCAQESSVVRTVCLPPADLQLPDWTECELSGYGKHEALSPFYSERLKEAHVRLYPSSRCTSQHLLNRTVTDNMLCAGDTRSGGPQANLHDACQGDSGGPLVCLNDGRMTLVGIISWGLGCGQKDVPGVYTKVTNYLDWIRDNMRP

COc1ncc(-c2nc(C(=O)NC(=N)N)c(N)nc2N2CCCCCC2)cn1
inhibition (Plasma kallikrein [1]): Active
Activity (Rattus norvegicus [2]): 24%
Activity (Rattus norvegicus [3]): Non-Toxic
Ki [4]: 0.053 µM
IC50 [5]: > 20 µM
IC50 (HepG2): 57.3 µM
IC50 (Prothrombin): > 20 µM
IC50 [6]: > 50 µM
Activity (Rattus norvegicus [7]): Non-Toxic
IC50 [8]: 0.039 µM
IC50 (Plasma kallikrein [9]): > 50 µM
IC50 (Plasminogen): > 20 µM
IC50 (HT-1080): 44.8 µM
IC50 (HEK293): 74.9 µM
Ki [10]: 1.61 µM
IC50 (Coagulation factor X): > 50 µM
IC50 (Coagulation factor XI): > 50 µM

N=C(N)NC(=O)c1nc(-c2cc3ccccc3o2)c(N2CCCCCC2)nc1N
inhibition (Plasma kallikrein [1]): Active
Activity (Rattus norvegicus [2]): Non-Toxic
Activity (Rattus norvegicus [3]): Non-Toxic
Ki [4]: 0.183 µM
IC50 [5]: > 10 µM
IC50 (HepG2): 12.7 µM
IC50 (Prothrombin): > 10 µM
IC50 (Trypsin): > 10 µM
IC50 [6]: > 50 µM
Activity (Rattus norvegicus [7]): Non-Toxic
IC50 [8]: 0.53 µM
IC50 (Plasma kallikrein [9]): 11.3 µM
IC50 (Plasminogen): > 10 µM
IC50 (HT-1080): 4.6 µM
inhibition (INH) [11]: Not Active
IC50 (HEK293): 3.1 µM
Ki [10]: 1.8 µM
IC50 (Coagulation factor X): > 50 µM
IC50 (Coagulation factor XI): 31 µM

N=C(N)NC(=O)c1nc(Cl)c(N2CCCCCC2)nc1N [N,N-HEXAMETHYLENEAMILORIDE]
Activity (Rattus norvegicus [2]): 24%
Activity (Rattus norvegicus [3]): Non-Toxic
Ki [4]: 1.36 µM
IC50 [5]: > 10 µM
IC50 (HepG2): 20.2 µM
IC50 (Prothrombin): > 10 µM
IC50 (Trypsin): > 10 µM
IC50 [6]: > 50 µM
Activity (Rattus norvegicus [7]): Non-Toxic
IC50 [8]: 2.4 µM
IC50 (Plasma kallikrein [9]): > 50 µM
IC50 (Plasminogen): > 10 µM
IC50 (HT-1080): 6.6 µM
inhibition (INH) [11]: Not Active
IC50 (HEK293): 2.8 µM
Ki [10]: 9.31 µM
IC50 (Coagulation factor X): > 50 µM
IC50 (Coagulation factor XI): > 50 µM
